One experiment concerns SW-620. The experiment is described as follows: Cytotoxicity against human SW620 cells after 72 hrs by MTT assay. The experiment is classed as functional, cell-based. To be noted: SW-620, 72 h. In a few lines:
(§1)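 5000–10,000 cells seeded per well and exposed for 72 h in a CO₂ incubator to five concentrations, the highest 10 µM (top soluble). MTT (125 µg) added for 3 h, then lysed with 10% SDS–0.01 N HCl for 1 h. Absorbance read at 540 nm. % cytotoxicity = (1 − (treated−blank)/control)×100.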
For orientation: Formazan colour is commonly taken as a measure of viable cells.

The next experiment deals with PA-1. The experiment is described as follows: Cytotoxicity against human PA1 cells after 72 hrs by MTT assay. It counts as functional, cell-based. To be noted: PA-1, 72 h. In a few lines:
as §1

The subject of the next experiment is K562. As to the kind of experiment: Cytotoxicity against human K562 cells after 72 hrs by MTT assay. The experiment is classed as functional, cell-based. To be noted: K562, 72 h. In a few lines:
as §1

The test system of another experiment is KB. As to the kind of experiment: Cytotoxicity against human KB cells after 72 hrs by MTT assay. It counts as functional, cell-based. The procedure, abridged:
as §1

The next experiment has as its system NIH3T3 (Mus musculus). The experiment is described as follows: Cytotoxicity against mouse NIH3T3 cells after 72 hrs by MTT assay. The conditions noted are these: NIH3T3, 72 h.
Experiment [1] in a line: Cytotoxicity against human MIA PaCa cells after 72 hrs by MTT assay. It counts as functional, cell-based. In a few lines: as §1
Another experiment has as its system A549. The experiment is described as follows: Cytotoxicity against human A549 cells after 72 hrs by MTT assay. The experiment is classed as functional, cell-based. To be noted: A549, 72 h. The procedure, abridged:
as §1

The next experiment deals with HBL-100. The experiment is described as follows: Cytotoxicity against human HBL100 cells after 72 hrs by MTT assay. It counts as functional, cell-based. The conditions noted are these: HBL-100, 72 h. In a few lines: as §1
The subject of another experiment is DU-145. As to the kind of experiment: Cytotoxicity against human DU145 cells after 72 hrs by MTT assay. The conditions noted are these: DU-145, 72 h. The experiment is classed as functional, cell-based. The procedure, abridged: as §1
Experiment [2] has as its system Dendritic cell. The experiment is described as follows: Myeloprotective activity assessed as inhibition of TNFalpha secretion in mouse dendritic cells after 24 hrs by ELISA relative to basal level. The experiment is classed as functional, cell-based. The procedure, abridged: (§2)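 Murine bone-marrow-derived dendritic cells, not LPS-stimulated, incubated with compounds at 0.1 and 1 µg/ml for 24 h. MIP-1α, CCL22 and TNF-α in culture supernatants measured by ELISA. % change = (B−A)/A×100 against untreated DCs.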
A general note: In an ELISA, binding on a coated surface is turned into a signal by an enzyme label.

Experiment [3] is described as follows: Antiinflammatory activity assessed as inhibition of TNFalpha secretion in LPS-induced C57BL/6 mouse dendritic cells at 1 ug/mL after 24 hrs by ELISA. To be noted: C57BL/6, Dendritic cell. It counts as functional. The procedure, abridged:
(§3)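 DCs grown from femoral bone marrow of 8–12-week-old C57BL/6 mice in RPMI-1640 with 10% FBS and rmGM-CSF (20 ng/ml), 37 °C, 5% CO₂. Immature DCs stimulated with LPS (100 ng/ml) and exposed to compounds (0.001–10 µg/ml range) for 24 h. Cytokine in supernatant quantified by ELISA. % change = (B−A)/A×100, where A is LPS-stimulated DCs without compound.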

In experiment [4] the test system is Dendritic cell. The experiment is described as follows: Myeloprotective activity assessed as stimulation of MIP1 secretion in mouse dendritic cells after 24 hrs by ELISA relative to basal level. It counts as functional, cell-based. In a few lines:
as §2

In experiment [5] the test system is Dendritic cell. As to the kind of experiment: Antiinflammatory activity assessed as inhibition of IP-10 secretion in LPS-induced C57BL/6 mouse dendritic cells after 24 hrs by ELISA. It counts as functional, cell-based. In a few lines:
as §3

Experiment [6] deals with Dendritic cell. As to the kind of experiment: Myeloprotective activity assessed as inhibition of CCL22 secretion in mouse dendritic cells after 24 hrs by ELISA. It counts as functional, cell-based. In a few lines: as §2
The nature of experiment [7]: Antiinflammatory activity assessed as inhibition of IL1-beta secretion in LPS-induced C57BL/6 mouse dendritic cells after 24 hrs by ELISA. The experiment is classed as functional, Dendritic cell. In a few lines: as §3

Experimental findings from ChEMBL document CHEMBL1140577, “Anticancer and anti-inflammatory activities of 1,8-naphthyridine-3-carboxamide derivatives” (Bioorg Med Chem Lett, 2007) are described below.

SMILES strings stand for the structures. pIC50: −log10 of the molar value. Activity calls are given as the source filed them. The calls are words filed in the database; no cut-off is given here.

In the case of `C#CCn1cc(C(=O)NCCCOC(=O)CNC(=O)OC(C)(C)C)c(=O)c2cccnc21`, the negative logarithm of the IC50 (pIC50) (in general, the negative decadic logarithm of the IC50, by convention in mol/L) in the experiment with SW-620 is under 5.00; with PA-1 it was 5.05; in the experiment on K562, under 5.00; in the experiment with KB it was 5.15; with NIH3T3 (Mus musculus), under 5.00; in experiment [1] it was under 5.00. Further, the pIC50 in the experiment on A549, in the experiment with HBL-100 and in the experiment with DU-145 was under 5.00 each time.
With `C#CCn1cc(C(=O)NCCCOC(=O)CNC(=O)OC(C)(C)C)c(=O)c2ccc(Cl)nc21`, the outcome in the experiment on Dendritic cell [2], in the experiment with Dendritic cell [4], in the experiment on Dendritic cell [5] and with Dendritic cell [6] was Active. Also, in experiment [3], the inhibition (usually how much of the control response was suppressed) at 1 µg/mL is over 50%.
In the case of `C#CCn1cc(C(=O)NCCCOC(=O)[C@H]2OC(C)(C)N(C(=O)OC(C)(C)C)[C@@H]2c2ccccc2)c(=O)c2cccnc21`, the Inhibition (usually the drop in the measured response relative to a control, in per cent) in [7] is given as over 50%.
As for `C#CCn1cc(C(=O)NCCCOC(=O)[C@H]2CCCN2C(=O)OC(C)(C)C)c(=O)c2ccc(C)nc21`, the pIC50 in the experiment on SW-620 is under 5.00; with PA-1, under 5.00; in the experiment on K562, under 5.00; in the experiment on KB, 5.43; in the experiment on NIH3T3 (Mus musculus) it was under 5.00; in experiment [1], under 5.00. The negative logarithm of the IC50 (pIC50) in the experiment on A549, in the experiment with HBL-100 and in the experiment with DU-145 was under 5.00 in each case.
Turning to `C#CCn1cc(C(=O)N[C@@H](C)CCOC(=O)[C@H]2CCCN2C(=O)OC(C)(C)C)c(=O)c2ccc(Cl)nc21`, the pIC50 in the experiment with SW-620 was 5.48; with PA-1 it was 5.28; in the experiment on K562, under 5.00; in the experiment with KB, 5.18; in the experiment on NIH3T3 (Mus musculus), under 5.00; in experiment [1], under 5.00. Further, the pIC50 with A549 was under 5.00; with HBL-100, 5.08; in the experiment with DU-145, under 5.00.
On to `C#CCn1cc(C(=O)NCCCOC(=O)[C@H](C)NC(=O)OC(C)(C)C)c(=O)c2ccc(Cl)nc21`, for which the pIC50 in the experiment on SW-620 was under 5.00; in the experiment with PA-1 it was under 5.00; in the experiment with K562 it was under 5.00; with KB, under 5.00; in the experiment on NIH3T3 (Mus musculus), 5.04; in experiment [1], under 5.00. Further, the pIC50 in the experiment with A549 was under 5.00; in the experiment with HBL-100, 5.27; in the experiment with DU-145, under 5.00. Further, the outcome in the experiment with Dendritic cell [2], with Dendritic cell [4] and in the experiment with Dendritic cell [6] was Active.
In the case of `C#CCn1cc(C(=O)NCCCOC(=O)[C@@H](O)[C@@H](N)c2ccccc2)c(=O)c2ccc(Cl)nc21`, the Inhibition in experiment [7] was over 50%.
Take `C#CCn1cc(C(=O)N[C@@H](C)CCOC(=O)[C@H](C)NC(=O)OC(C)(C)C)c(=O)c2ccc(Cl)nc21`: the pIC50 with SW-620 was under 5.00; in the experiment with PA-1, 5.31; in the experiment with K562 it was under 5.00; with KB, 5.08; with NIH3T3 (Mus musculus), under 5.00; in experiment [1] it was under 5.00. Also, the pIC50 with A549, in the experiment on HBL-100 and in the experiment on DU-145 was under 5.00 each time.
For `C#CCn1cc(C(=O)NCCCOC(=O)[C@H]2OC(C)(C)N(C(=O)OC(C)(C)C)[C@@H]2c2ccccc2)c(=O)c2ccc(Cl)nc21`, the negative-log IC50 (pIC50) is 5.40 in the experiment with SW-620; 5.22 in the experiment on PA-1; under 5.00 with K562; under 5.00 in the experiment on KB; under 5.00 with NIH3T3 (Mus musculus); under 5.00 in experiment [1]. The values for the pIC50 with A549, with HBL-100 and with DU-145 were under 5.00, 5.86 and under 5.00, respectively. The inhibition at 1 µg/mL in [3] is over 50%. Moreover, the Inhibition in experiment [7] is listed as over 50%.
Regarding `C#CCn1cc(C(=O)NCCCOC(=O)[C@@H](O)[C@@H](NC(=O)OC(C)(C)C)c2ccccc2)c(=O)c2ccc(Cl)nc21`, the pIC50 in the experiment with SW-620 was 5.52; in the experiment with PA-1, under 5.00; in the experiment with K562, under 5.00; in the experiment with KB, under 5.00; in the experiment with NIH3T3 (Mus musculus) it was 5.11; in [1] it was under 5.00. Also, the negative-log IC50 (pIC50) in the experiment on A549, in the experiment on HBL-100 and in the experiment on DU-145 was under 5.00 throughout. The inhibition at 1 µg/mL in experiment [3] is over 50%. In the experiment on Dendritic cell [5], the outcome was Active.
For the compound `C#CCn1cc(C(=O)NCCCOC(=O)[C@H]2CCCN2C(=O)OC(C)(C)C)c(=O)c2ccc(Cl)nc21`, the pIC50 in the experiment with SW-620 is under 5.00; in the experiment on PA-1, under 5.00; in the experiment on K562, under 5.00; with KB, under 5.00; in the experiment on NIH3T3 (Mus musculus) it was 5.08; in experiment [1], 5.12. The negative-log IC50 (pIC50) in the experiment with A549 was under 5.00; in the experiment with HBL-100 it was 5.43; with DU-145, under 5.00. The result in the experiment on Dendritic cell [2], with Dendritic cell [4], in the experiment with Dendritic cell [5] and in the experiment with Dendritic cell [6] was Active. Further, the inhibition at 1 µg/mL in [3] is over 50%.
